Experimental findings from ChEMBL document CHEMBL1128515, “Cardioselective anti-ischemic ATP-sensitive potassium channel openers. 3. Structure-activity studies on benzopyranyl cyanoguanidines: modification of the cyanoguanidine portion” (J Med Chem, 1995) are described below.

Where only a bound is given, the exact number is not on record here.

The EC25 is the concentration at which the effect reaches the 25% level. Low readings indicate greater potency, high ones weaker potency. One may read the IC50 as the concentration that gives 50% inhibition.

Type in all cases: functional
For experiment [1], the species on record is Rattus norvegicus. As to the kind of experiment: Ratio of the concentration increasing time to contracture by 25% (EC25) in rat heart and concentration showing vasorelaxant potency (IC50) in rat aorta. An outline of the steps:
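Cardiac selectivity index: the ratio of vasorelaxant potency (IC50 for relaxing methoxamine-contracted rat aorta) to anti-ischemic potency (EC25 for increasing time to contracture in globally ischemic isolated perfused rat hearts).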

Experiment [2] is filed under the species Rattus norvegicus. As to the kind of experiment: Concentration necessary for increase in time to contracture by 25% in the globally ischemic rat hearts. An outline of the steps: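 Isolated rat hearts, perfused and then made globally ischemic. The EC25 is the concentration giving a 25% increase in time to onset of contracture. Time to contracture is the time during total global ischemia for end-diastolic pressure to rise 5 mmHg above baseline.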

Experiment [3] is filed under the species Rattus norvegicus. As to the kind of experiment: Tested for the vasorelaxant potency in methoxamine contracted rat aorta. An outline of the steps:
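Rat aortic tissue contracted with methoxamine. The IC50 is the concentration producing relaxation.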

The species named for experiment [4] is Rattus norvegicus. As to the kind of experiment: Concentration necessary for increase in time to contracture at a concentration of 10 uM in ischemic rat hearts.

With `CC1(C)Oc2ccc(C#N)cc2[C@@H](/N=C(\NC#N)Nc2ccc([N+](=O)[O-])cc2)[C@@H]1O`, the Ratio in experiment [1] was determined as 20.6. This molecule also came in with an EC25 in experiment [2] of 6.2 µM. In experiment [3], this molecule returned an IC50 of 0.3 µM.

Turning to `COc1ccc(N/C(=N/[C@@H]2c3cc(C#N)ccc3OC(C)(C)[C@H]2O)NC#N)cc1`, the Ratio in experiment [1] was 0.16. In experiment [2], this molecule gave an EC25 of 5.3 µM. The molecule further had an IC50 in experiment [3] of 32.5 µM.

For the molecule `CC1(C)Oc2ccc(C#N)cc2[C@@H](NC(=O)NCc2ccccc2)[C@@H]1O`, the EC25 in experiment [2] is above 30 µM. This molecule also yielded an IC50 in experiment [3] of 5.6 µM.

In experiment [2], `COC(=O)c1cc2ccccc2n1[C@@H]1c2cc(C#N)ccc2OC(C)(C)[C@H]1O` displayed an EC25 of 8.1 µM.

For `COC(=O)c1cccc(N/C(=N/[C@@H]2c3cc(C#N)ccc3OC(C)(C)[C@H]2O)NC#N)c1`, the IC50 in experiment [3] came to 4.1 µM.

In the case of `CC1(C)Oc2ccc(C#N)cc2[C@@H](/N=C(\NC#N)Nc2cccc(Cl)c2)[C@@H]1O`, in experiment [1], the Ratio is recorded as 2.3. In experiment [2], this molecule yielded an EC25 of 1.4 µM. In experiment [3], this molecule returned an IC50 of 0.6 µM.

Take `Cc1ccc(N/C(=N/[C@@H]2c3cc(C#N)ccc3OC(C)(C)[C@H]2O)NC#N)cc1C`: the Ratio in experiment [1] came out at 0.49. The molecule also displayed an EC25 in experiment [2] of 2.5 µM. This molecule also gave a concentration for half-maximal inhibition (IC50) in experiment [3] of 5.1 µM.

As for `CC1(C)Oc2ccc(C#N)cc2[C@@H](/N=C(\NC#N)Nc2ccc(C(F)(F)F)cc2)[C@@H]1O`, the Ratio in experiment [1] is 1.4.

For the molecule `CC1(C)Oc2ccc(C#N)cc2[C@@H](n2cc(C#N)c3ccccc32)[C@@H]1O`, the Ratio in experiment [1] was determined as 11.5. The same molecule registered a 25% effect concentration (EC25) in experiment [2] of 25.5 µM. This molecule showed a half-inhibitory concentration (IC50) in experiment [3] of 2.2 µM.

Take `CC1(C)Oc2ccc(C#N)cc2[C@@H](/N=C(\NC#N)Sc2ccccc2)[C@@H]1O`: in experiment [2], the EC25 was above 30 µM. In experiment [3], the concentration for half-maximal inhibition (IC50) was 4.9 µM.

Take `Cc1ccc(N/C(=N/[C@@H]2c3cc(C#N)ccc3OC(C)(C)[C@H]2O)NC#N)cc1`: in experiment [1], the Ratio was 0.6. This molecule gave an EC25 in experiment [2] of 1.6 µM. The molecule also showed an IC50 in experiment [3] of 2.7 µM.

Regarding `CC1(C)Oc2ccc(C#N)cc2[C@@H](/N=C(\NC#N)Oc2ccccc2)[C@@H]1O`, the EC25 in experiment [2] amounted to 68.8 µM. The molecule further displayed an IC50 in experiment [3] above 100 µM.

As to `Cc1cccc(N/C(=N/[C@@H]2c3cc(C#N)ccc3OC(C)(C)[C@H]2O)NC#N)c1`, in experiment [2], the EC25 came out at 2.7 µM.

Molecule `COC(=O)c1ccc(N/C(=N/[C@@H]2c3cc(C#N)ccc3OC(C)(C)[C@H]2O)NC#N)cc1` yielded an IC50 in experiment [3] of 18.4 µM.

Consider `CC1(C)Oc2ccc(C#N)cc2[C@@H](/N=C(\NC#N)Nc2ccc(Cl)cc2)[C@@H]1O`, for which the Ratio in experiment [1] came to 1.4.

`CC1(C)Oc2ccc(C#N)cc2[C@@H](N2CCN(c3ccccc3)C2=O)[C@@H]1O`: in experiment [1], the Ratio is 0.42. The same molecule gave an EC25 in experiment [2] of 10 µM. In addition, in experiment [3], the half-inhibitory concentration (IC50) was 23.7 µM.

On to `CC1(C)Oc2ccc(C#N)cc2[C@@H](NC(=O)Nc2ccncc2)[C@@H]1O`, for which the Increase in experiment [2] came out at 1%. Further, the IC50 in experiment [3] was found to be 8.5 µM.

`CC1(C)Oc2ccc(C#N)cc2[C@@H](/N=C(\NC#N)Nc2cccc(C(=O)O)c2)[C@@H]1O`: the half-inhibitory concentration (IC50) in experiment [3] was above 100 µM.

For the molecule `CC1(C)Oc2ccc(C#N)cc2[C@@H](NC(=O)Nc2ccccn2)[C@@H]1O`, the Ratio in experiment [1] came out at 5.9. This molecule yielded a 25% effect concentration (EC25) in experiment [2] of 2.6 µM. This molecule also registered a 50% inhibitory concentration (IC50) in experiment [3] of 0.44 µM.

For `CC1(C)Oc2ccc(C#N)cc2[C@@H](/N=C(\NC#N)Nc2ccc3c(c2)CCC3)[C@@H]1O`, the Ratio in experiment [1] is on record as 0.08. In experiment [2], this molecule came in with a concentration for an effect of 25% (EC25) of 3.5 µM. The molecule also gave an IC50 in experiment [3] of 41.3 µM.

Consider `CC1(C)Oc2ccc(C#N)cc2[C@@H](NC(=O)Cc2ccccc2)[C@@H]1O`, for which, in experiment [1], the Ratio worked out at 12.3. In experiment [2], this molecule registered a 25% effect concentration (EC25) of 22.2 µM. In experiment [3], this molecule showed an IC50 of 1.8 µM.

Take `CSc1cccc(N/C(=N/[C@@H]2c3cc(C#N)ccc3OC(C)(C)[C@H]2O)NC#N)c1`: in experiment [1], the Ratio was determined as 5.6. The molecule also showed an EC25 in experiment [2] of 8.2 µM. Moreover, the IC50 in experiment [3] was 1.4 µM.

Take `CC1(C)Oc2ccc(C#N)cc2[C@@H](/N=C(\NC#N)Nc2cccc([N+](=O)[O-])c2)[C@@H]1O`: in experiment [1], the Ratio worked out at 7.5. Besides, the concentration for an effect of 25% (EC25) in experiment [2] is 5 µM. This molecule also showed an IC50 in experiment [3] of 0.67 µM.

As to `CCC(C)(C)/N=C(\NC#N)N[C@@H]1c2cc(C#N)ccc2OC(C)(C)[C@H]1O`, the Ratio in experiment [1] is 0.7.

As to `COC(=O)c1cn([C@@H]2c3cc(C#N)ccc3OC(C)(C)[C@H]2O)c2ccccc12`, the 25% effect concentration (EC25) in experiment [2] turned out to be 3.2 µM.

Turning to `CC1(C)Oc2ccc(C#N)cc2[C@@H](N2CCCC2=O)[C@@H]1O` [CROMAKALIM], the Ratio in experiment [1] stood at 278.1.

With `CSc1ccc(N/C(=N/[C@@H]2c3cc(C#N)ccc3OC(C)(C)[C@H]2O)NC#N)cc1`, in experiment [3], the midpoint of inhibition, the IC50, lay at 6.3 µM.

Consider `CC1(C)Oc2ccc(C#N)cc2[C@@H](/N=C(\NC#N)Nc2cccc(C(F)(F)F)c2)[C@@H]1O`, for which, in experiment [1], the Ratio is 3.3. In experiment [2], the 25% effect concentration (EC25) amounted to 5.3 µM. In experiment [3], the half-maximal inhibitory concentration (IC50) was 1.6 µM.

`CC1(C)Oc2ccc(C#N)cc2[C@@H](n2c(O)nc3ccccc32)[C@@H]1O` showed an EC25 in experiment [2] of 11.7 µM.

With `CC1(C)Oc2ccc(C#N)cc2[C@@H](/N=C(\NC#N)Nc2ccccc2)[C@@H]1O` (stereo in doubt; 3), in experiment [1], the Ratio is reported as 7.9. This molecule also registered an EC25 in experiment [2] of 11 µM.

On to `CC(=O)c1ccc(N/C(=N/[C@@H]2c3cc(C#N)ccc3OC(C)(C)[C@H]2O)NC#N)cc1`, for which, in experiment [1], the Ratio stood at 2.5. The molecule also returned a concentration for an effect of 25% (EC25) in experiment [2] of 52 µM. In addition, in experiment [3], it took 21 µM to reach half-maximal inhibition (IC50).

On to `CC1(C)Oc2ccc(C#N)cc2[C@@H](NC(=O)c2ccccc2)[C@@H]1O`, for which, in experiment [1], the Ratio is 393. The concentration for an effect of 25% (EC25) in experiment [2] stood at 11.8 µM. The half-inhibitory concentration (IC50) in experiment [3] worked out at 0.03 µM.

Molecule `CC1(C)Oc2ccc(C#N)cc2[C@@H](/N=C(\NC#N)Nc2ccc(Cl)c(F)c2)[C@@H]1O` came in with an IC50 in experiment [3] of 1.66 µM.

Regarding `CC1(C)Oc2ccc(C#N)cc2[C@@H](/N=C(\NC#N)NNc2ccccc2)[C@@H]1O`, inhibition in experiment [3] was half-maximal at 3.5 µM (IC50). The molecule also returned an Activity in experiment [4] of 4%.

`CC1(C)Oc2ccc(C#N)cc2[C@@H](NC(=O)Nc2cccnc2)[C@@H]1O`: the Ratio in experiment [1] is reported as 8.4. In addition, the concentration for an effect of 25% (EC25) in experiment [2] was 4.2 µM. This molecule also had a 50% inhibitory concentration (IC50) in experiment [3] of 0.5 µM.

For the molecule `C/N=C(\NC#N)N[C@@H]1c2cc(C#N)ccc2OC(C)(C)[C@H]1O`, the Ratio in experiment [1] worked out at 66.5. The EC25 in experiment [2] turned out to be 13.3 µM.

Consider `CC1(C)Oc2ccc(C#N)cc2[C@@H](/N=C(\NC#N)Nc2ccc(Cl)c(Cl)c2)[C@@H]1O`, for which, in experiment [1], the Ratio is given as 2.8. Further, in experiment [2], the EC25 amounted to 12.9 µM. In experiment [3], this molecule showed an IC50 of 4.6 µM.

As for `CC1(C)Oc2ccc(C#N)cc2[C@@H](/N=C(\NC#N)Nc2ccccc2)[C@@H]1O` (stereo in doubt; 22), the Ratio in experiment [1] was found to be 4.7. Besides, the 25% effect concentration (EC25) in experiment [2] came out at 6.1 µM.

Molecule `CC1(C)Oc2ccc(C#N)cc2[C@@H](/N=C(\NC#N)NCc2ccccc2)[C@@H]1O` registered an EC25 in experiment [2] above 30 µM. For the same molecule, the IC50 in experiment [3] was determined as 2.4 µM.

As to `CC(=O)c1cccc(N/C(=N/[C@@H]2c3cc(C#N)ccc3OC(C)(C)[C@H]2O)NC#N)c1`, the IC50 in experiment [3] amounted to 8.4 µM.

`CC1(C)Oc2ccc(C#N)cc2[C@@H](/N=C(\NC#N)Nc2ccc(C(=O)O)cc2)[C@@H]1O`: the IC50 in experiment [3] is above 100 µM.
